5 compounds from ChEMBL document CHEMBL4808218, “Structural and biophysical characterization of the Burkholderia pseudomallei IspF inhibitor L-tryptophan hydroxamate” (Bioorg Med Chem Lett, 2021) can be followed below.

Activity calls are given as the source filed them. The rule behind the calls is not given here. Where only a bound is given, the exact number is not on record here.

The target in assay [1] is T1, 2-C-methyl-D-erythritol 2,4-cyclodiphosphate synthase (Burkholderia pseudomallei (strain K96243), UniProt Q63T71).
T1 sequence (Q63T71 whole entry): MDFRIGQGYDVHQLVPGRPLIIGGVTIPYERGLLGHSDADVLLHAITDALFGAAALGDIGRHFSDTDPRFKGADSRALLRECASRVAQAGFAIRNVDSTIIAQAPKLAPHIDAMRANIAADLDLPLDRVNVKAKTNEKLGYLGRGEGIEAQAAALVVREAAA
Nature of the assay: Binding affinity to Burkholderia pseudomallei IspF at pH 7.4 measured by isothermal titration calorimetry method. Conditions: read-out: Kd(app). In a few lines: (§1)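 ITC titration of BpIspF with ligand at 25 °C, run in buffer at pH 6.0, 7.4 or 8.0 as set by the line. Fits gave Kb, ΔG°, ΔH°, -TΔS° and stoichiometry. Ligand concentration was set from the tryptophan extinction coefficient. The pH 6.0/7.4 ratio compares the apparent Kd from these two runs.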

Assay [2] has as its target T2, 2-C-methyl-D-erythritol 2,4-cyclodiphosphate synthase (Burkholderia pseudomallei (strain K96243)) (UniProt Q63T71).
T2 sequence (whole entry): T1 sequence (Q63T71 whole entry)
Briefly: Binding affinity to Burkholderia pseudomallei IspF by STD NMR analysis.

In assay [3] the target is T1, 2-C-methyl-D-erythritol 2,4-cyclodiphosphate synthase. Briefly: Binding affinity to Burkholderia pseudomallei IspF at pH 6 measured by isothermal titration calorimetry method. The settings on record: read-out: Kd(app). In a few lines: as §1
Assay [4] has the same target. Briefly: Binding affinity to Burkholderia pseudomallei IspF at pH 8 measured by isothermal titration calorimetry method. The settings on record: read-out: Kd(app). In a few lines:
as §1

Assay [5] concerns the target T2, 2-C-methyl-D-erythritol 2,4-cyclodiphosphate synthase (Burkholderia pseudomallei (strain K96243)). Briefly: Binding affinity to Burkholderia pseudomallei IspF assessed as change in free energy at pH 7.4 measured by isothermal titration calorimetry method. The essentials:
as §1

The target is the same in assay [6]. Briefly: Binding affinity to Burkholderia pseudomallei IspF assessed as change in free energy at pH 6 measured by isothermal titration calorimetry method. The essentials: as §1
The target is the same in assay [7]. Briefly: Binding affinity to Burkholderia pseudomallei IspF assessed as change in free energy at pH 8 measured by isothermal titration calorimetry method. The essentials:
as §1

Assay [8] shares this target. Briefly: Binding affinity to Burkholderia pseudomallei IspF assessed as change in enthalpy at pH 6 measured by isothermal titration calorimetry method. In a few lines: as §1
Assay [9] has the same target. Briefly: Binding affinity to Burkholderia pseudomallei IspF assessed as change in enthalpy at pH 8 measured by isothermal titration calorimetry method. The essentials:
as §1

For assay [10] the target is unchanged. Briefly: Binding affinity to Burkholderia pseudomallei IspF assessed as change in entropy at pH 6 measured by isothermal titration calorimetry method. The essentials: as §1
Assay [11] shares this target. Briefly: Binding affinity to Burkholderia pseudomallei IspF assessed as change in entropy at pH 8 measured by isothermal titration calorimetry method. In a few lines: as §1
Assay [12] shares this target. Nature of the assay: Ratio of apparent Kd for Burkholderia pseudomallei IspF at pH 6 to apparent Kd for Burkholderia pseudomallei IspF at pH 7.4. In a few lines:
as §1

Assay [13] has as its target T3, 2-C-methyl-D-erythritol 2,4-cyclodiphosphate synthase (Escherichia coli (strain K12), UniProt P62617).
T3 sequence (P62617 whole entry): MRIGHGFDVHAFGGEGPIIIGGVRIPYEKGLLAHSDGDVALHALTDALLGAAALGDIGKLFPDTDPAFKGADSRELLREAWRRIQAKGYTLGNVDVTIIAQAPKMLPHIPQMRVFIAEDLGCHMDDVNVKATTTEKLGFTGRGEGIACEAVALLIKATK
Nature of the assay: Binding affinity to Escherichia coli IspF at pH 7.4 measured by isothermal titration calorimetry method. The settings on record: read-out: Kd(app).

Assay [14] deals with T4, 2-C-methyl-D-erythritol 2,4-cyclodiphosphate synthase (Escherichia coli (strain K12)) (UniProt P62617).
T4 sequence (whole entry): T3 sequence (P62617 whole entry)
Nature of the assay: Binding affinity to Escherichia coli IspF assessed as change in free energy at pH 7.4 measured by isothermal titration calorimetry method.

Assay [15] deals with T2, 2-C-methyl-D-erythritol 2,4-cyclodiphosphate synthase (Burkholderia pseudomallei (strain K96243)). Briefly: Binding affinity to Burkholderia pseudomallei IspF assessed as change in enthalpy at pH 7.4 measured by isothermal titration calorimetry method. The essentials: as §1
Assay [16] shares this target. Briefly: Binding affinity to Burkholderia pseudomallei IspF assessed as change in entropy at pH 7.4 measured by isothermal titration calorimetry method. The essentials: as §1

`N[C@H](Cc1c[nH]c2ccccc12)C(=O)O` [D-TRYPTOPHAN]: the Kd in assay [1] was more than 1000 µM.

Regarding `CC(C)=CCC/C(C)=C/COP(=O)(O)OP(=O)(O)O`, the outcome in assay [2] was inactive.

Take `N[C@@H](Cc1c[nH]c2ccccc12)C(=O)O` [TRYPTOPHAN]: in assay [1], the Kd was more than 1000 µM.

In the case of `N[C@@H](Cc1c[nH]c2ccccc12)C(=O)NO`, the Kd in assay [1] amounted to 36 µM; in assay [3], 848 µM; in [4], 24 µM; in [13] it was 22 µM. For the same compound, the deltaG in assay [5] was -6.1 kcal/mol; in [6] it was -4.19 kcal/mol; in assay [7] it was -6.29 kcal/mol; in [14] it was -6.4 kcal/mol. The deltaH was 1.1 kcal/mol in assay [8] and -8.3 kcal/mol in assay [9]. In addition, the -TdeltaS in assay [10] was -5.2 kcal/mol; in assay [11], 2 kcal/mol. Moreover, the Ratio in [12] amounted to 25. Further, the outcome in assay [2] was Active.

With `N[C@H](Cc1c[nH]c2ccccc12)C(=O)NO`, the Kd in assay [1] worked out at 64 µM. Besides, in assay [5], the deltaG is -5.7 kcal/mol. The deltaH in [15] is -6.65 kcal/mol. In assay [16], the -TdeltaS was found to be 0.9 kcal/mol.
